From ChEMBL document CHEMBL1124346 (J Med Chem, 1989)

How the values were obtained:
D(1A) dopamine receptor [1] = target: T1, D(1A) dopamine receptor (Rattus norvegicus, UniProt P18901); assay: Binding activity against Dopamine receptor D1 in rat brain, using [3H]SCH-23390 as the radioligand; assay type: tissue-based
[2] = target: Muscarinic acetylcholine receptor; assay: Binding activity against muscarinic acetylcholine receptor in rat brain using [3H]QNB as the radioligand; assay type: tissue-based
D(2) dopamine receptor [3] = target: T2, D(2) dopamine receptor (Rattus norvegicus, UniProt P61169); assay: Binding activity against dopamine receptor D2 in rat brain, using [3H]spiperone as the radioligand; assay type: tissue-based
In short: (§1)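 Rat striatal membranes; [3H]spiperone 0.95–1.4 nM final, with 40 nM ketanserin in all tubes to mask 5HT-2 sites. Buffer 50 mM Tris-HCl pH 7.4 with 120 mM NaCl, 5 mM KCl, 2 mM CaCl2, 1 mM MgCl2; 37 °C.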

D(2) dopamine receptor [4] = target: T2, D(2) dopamine receptor; assay: Binding activity against dopamine D2 receptor in rat brain, using [3H]spiperone as the radioligand
D(1A) dopamine receptor [5] = target: T1, D(1A) dopamine receptor; assay: Binding activity against dopamine D1 receptor in rat brain, using [3H]SCH-23390 as the radioligand; assay type: tissue-based
In short: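 Rat striatum homogenized in 50 mM Tris-HCl pH 7.4 with 5 mM MgSO4, washed and resuspended in 200 vol. Incubated with [3H]SCH 23390 0.45–0.76 nM final, 37 °C, 30 min; nonspecific binding with 1 μM SCH 23390.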

[6] = target: Muscarinic acetylcholine receptor; assay: Binding activity against muscarinic receptor in rat brain using [3H]QNB as the radioligand; assay type: tissue-based
D(2) dopamine receptor [7] = target: T2, D(2) dopamine receptor; assay: Binding activity against Dopamine receptor D2 in rat brain, using [3H]spiperone as the radioligand; assay type: tissue-based; in short: as §1

T2 sequence (P61169 whole entry): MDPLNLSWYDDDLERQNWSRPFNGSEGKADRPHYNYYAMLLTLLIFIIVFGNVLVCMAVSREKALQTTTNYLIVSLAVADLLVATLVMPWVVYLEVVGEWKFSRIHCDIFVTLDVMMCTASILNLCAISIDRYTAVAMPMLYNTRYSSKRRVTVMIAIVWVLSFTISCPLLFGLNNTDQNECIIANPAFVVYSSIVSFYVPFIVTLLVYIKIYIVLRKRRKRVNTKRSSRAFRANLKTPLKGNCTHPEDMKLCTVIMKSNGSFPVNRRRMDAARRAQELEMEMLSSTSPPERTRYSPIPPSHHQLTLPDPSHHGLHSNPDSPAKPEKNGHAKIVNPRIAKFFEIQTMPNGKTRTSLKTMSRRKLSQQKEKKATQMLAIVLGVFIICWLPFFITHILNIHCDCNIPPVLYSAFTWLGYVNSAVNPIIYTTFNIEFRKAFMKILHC
T1 sequence (P18901 whole entry): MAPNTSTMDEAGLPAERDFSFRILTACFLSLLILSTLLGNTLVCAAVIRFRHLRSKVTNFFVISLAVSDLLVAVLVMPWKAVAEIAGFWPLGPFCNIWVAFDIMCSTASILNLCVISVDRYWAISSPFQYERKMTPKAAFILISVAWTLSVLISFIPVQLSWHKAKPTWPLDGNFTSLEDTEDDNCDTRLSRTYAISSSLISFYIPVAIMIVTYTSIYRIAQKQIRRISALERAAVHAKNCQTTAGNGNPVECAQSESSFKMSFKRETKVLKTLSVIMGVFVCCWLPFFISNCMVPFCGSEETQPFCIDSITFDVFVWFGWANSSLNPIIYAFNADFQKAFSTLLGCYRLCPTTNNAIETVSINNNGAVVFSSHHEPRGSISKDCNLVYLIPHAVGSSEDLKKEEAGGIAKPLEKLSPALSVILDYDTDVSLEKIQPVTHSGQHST

IC50 (D(1A) dopamine receptor [1]) [nM] | IC50 [2] [nM] | IC50 (D(2) dopamine receptor [3]) [nM] | IC50 (D(2) dopamine receptor [4]) [nM] | IC50 (D(1A) dopamine receptor [5]) [nM] | IC50 [6] [nM] | IC50 (D(2) dopamine receptor [7]) [nM] | Compound
305 | 2600 | 6970 |  |  |  |  | C/C=C1/c2ccccc2C=C(N2CCN(C)CC2)c2ccccc21
 |  |  | > 10000 | 895 |  |  | CN1CCN(C2=Nc3ccccc3Nc3ccccc32)CC1
 |  |  |  | 63 | 55 | 218 | CN1CCN(C2=Nc3ccccc3Nc3ccc(Cl)cc32)CC1 [ISOCLOZAPINE]
74 | 1020 | 2650 |  |  |  |  | CC1c2ccccc2C=C(N2CCN(C)CC2)c2ccccc21 (stereo unspecified)
